Test results published in ChEMBL document CHEMBL1157180 (Bioorg Med Chem, 2008).
Calls of active or inactive are those of the source. The calls are words filed in the database; no cut-off is given here.

What was measured:
[1] = system: Rattus norvegicus; experiment: Acute toxicity in orally dosed Wistar rat after 1 week; type: organism-based; settings: in vivo, po, 168 h
How it was run: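 Rats, 8 per group, fasted 16 h, then given the compounds orally at various doses. Animals observed for 1 week after dosing, with deaths recorded daily.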

[2] = species on record: Rattus norvegicus; experiment: Antiamnesic activity in Wistar rat assessed as reversal of scopolamine-induced memory loss by passive avoidance test; type: functional, organism-based
[3] = target: T1, Muscarinic acetylcholine receptor M1 (Rattus norvegicus, UniProt P08482); experiment: Displacement of [3H]Quinuclidinyl benzilate from muscarinic M1 receptor in Wistar rat cortex synaptosomal membrane
T1 sequence (P08482 whole entry): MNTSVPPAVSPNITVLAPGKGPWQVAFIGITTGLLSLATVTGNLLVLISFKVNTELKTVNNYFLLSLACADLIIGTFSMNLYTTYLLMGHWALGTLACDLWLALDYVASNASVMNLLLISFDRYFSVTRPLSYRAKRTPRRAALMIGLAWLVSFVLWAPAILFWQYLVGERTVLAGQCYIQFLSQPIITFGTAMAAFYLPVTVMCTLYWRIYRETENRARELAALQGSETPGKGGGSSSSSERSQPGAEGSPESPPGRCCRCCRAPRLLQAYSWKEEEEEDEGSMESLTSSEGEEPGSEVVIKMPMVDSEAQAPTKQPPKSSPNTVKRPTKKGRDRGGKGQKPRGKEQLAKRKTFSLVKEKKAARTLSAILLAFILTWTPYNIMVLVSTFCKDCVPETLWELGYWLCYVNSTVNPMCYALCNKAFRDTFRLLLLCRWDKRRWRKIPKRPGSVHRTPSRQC

[4] = species on record: Rattus norvegicus; experiment: Reversal of scopolamine-induced memory and learning impairment in Wistar rat assessed as transfer latency for 90 seconds by plus maze test; type: functional, organism-based
How it was run: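 Elevated plus maze in male Wistar rats, 30 min after treatment, given scopolamine alone or test agent plus scopolamine; controls got 0.9% saline. Each rat is placed at the end of an open arm facing away from the centre. Transfer latency (TL) is the time to enter an enclosed arm. Day 1 has 90 s exploration (TL1, learning) and day 2 is a retest of the same rats (TL2, memory).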

[5] = species on record: Rattus norvegicus; experiment: Reversal of scopolamine-induced spartial working memory loss in Wistar rat assessed by Y maze task; type: functional; set-up: concentration or dose not given beside the values
How it was run: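 Male Wistar rats (200–250 g, n = 8) receive test agent with scopolamine and explore the Y-maze 30 min later. Arm entries, including returns, are recorded visually. An alternation is successive entries into all three arms on overlapping triplets. % alternation = actual alternations/(total entries − 2) × 100, compared against the scopolamine-only group.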

SMILES	Activity [1]	Activity [2]	IC50 [3] [µM]	Ki [3] [µM]	Activity [4]	Activity [5] [%]
CN1CCC=C(C2CN(S(=O)(=O)c3ccccc3[N+](=O)[O-])CCO2)C1 (stereo unspecified)	Non-toxic	Active	314	96	–	–
CN1CCC=C(C2CN(S(=O)(=O)c3ccccc3)CCO2)C1 (stereo unspecified)	Non-toxic	Active	90	27	Active	60
CN1CCC=C(C2CN(S(=O)(=O)c3ccc([N+](=O)[O-])cc3)CCO2)C1 (stereo unspecified)	Non-toxic	Active	208	64	–	–
CN1CCC=C(C2CN(S(=O)(=O)c3ccc(C(C)(C)C)cc3)CCO2)C1 (stereo unspecified)	Non-toxic	Active	19	4	Active	61
CN1CCC=C(C2CN(S(=O)(=O)c3ccc(Cl)cc3)CCO2)C1 (stereo unspecified)	Non-toxic	Active	0.92	0.26	Active	64
CN1CCC=C(C2CN(S(=O)(=O)c3cccc([N+](=O)[O-])c3)CCO2)C1 (stereo unspecified)	Non-toxic	Active	201	62	–	–
Cc1ccc(S(=O)(=O)N2CCOC(C3=CCCN(C)C3)C2)cc1 (stereo unspecified)	Non-toxic	Active	61	14	Active	62
CN1CCC=C(C2CN(S(=O)(=O)c3cc(Cl)ccc3Cl)CCO2)C1 (stereo unspecified)	Non-toxic	Active	115	35	–	59
